# The list is not random: actives were taken first. Their share in the collection is about 2.9%.
# M1 ag parental – nonselective activator or artifact in parental CHO-K1 cells | Fluo-8 calcium fluorescence; scaled to maximal ATP response, vehicle zero | AID 602248 | activation, % at 3 µM | actives 0.48% (n = 360,000); in the data active = activation above about 15%;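 also: untransfected CHO-K1 host cells lacking M1 receptor as counterscreen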
# M1 PAM parental – counter-screen for M1 PAMs: effect in parental CHO-K1 cells | activation, % at 3 µM | ATP EC20, Fluo-8 calcium fluorescence; 0% at ATP EC20, 100% at ATP max | actives 0.02% (n = 360,000);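 active = activation above the run cutoff, the mean activation of all test compounds plus 3 SD, cut at about 40% in these data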;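 also: peak over basal fluorescence ratio in a 140 s read after ATP addition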
# OX1R antag-1 – human HCRTR1 antagonism; O43613; CHO/OX1R cells, Fluo-8 calcium fluorescence, orexin A; inhibition, % at 5 µM; actives 0.43% (n = 330,000);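 active = inhibition above its plate's threshold, mean inhibition of all tested compounds on the plate plus 3 SD, cut at about 37% in these data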;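 also: 0% = orexin A challenge wells and 100% = SB-334867-A antagonist wells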
# Target sequence (O43613 whole entry, looked up): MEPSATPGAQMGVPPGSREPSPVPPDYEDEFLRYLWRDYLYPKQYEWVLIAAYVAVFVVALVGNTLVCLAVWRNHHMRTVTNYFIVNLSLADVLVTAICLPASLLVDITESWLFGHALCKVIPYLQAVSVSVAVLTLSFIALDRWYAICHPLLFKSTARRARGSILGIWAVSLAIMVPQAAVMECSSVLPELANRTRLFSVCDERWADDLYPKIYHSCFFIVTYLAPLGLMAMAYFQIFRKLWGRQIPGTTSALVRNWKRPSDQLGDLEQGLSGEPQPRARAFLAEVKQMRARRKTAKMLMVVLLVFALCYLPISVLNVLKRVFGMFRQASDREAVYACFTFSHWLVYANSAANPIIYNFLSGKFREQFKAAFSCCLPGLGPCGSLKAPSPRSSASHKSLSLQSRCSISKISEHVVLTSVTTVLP
# OX1R antag-2 – antagonists of human orexin 1 receptor (OX1R); OX1R-expressing cells, FRET antagonist read-out; inhibition, % at 6.6 µM; actives 1.8% (n = 330,000); in the data active = inhibition mostly above about 38%, no sharp cut-off; inactive = mostly below about 40%;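 also: 0% = agonist challenge alone and 100% = reference antagonist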
# CHO parental Ca – counter-screen for OX1R antagonists: effect in parental CHO cells; AID 463079; parental CHO-K1, ATP-induced calcium, Fluo-8 fluorescence; inhibition, % at 5.6 µM; actives 0.63% (n = 330,000);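 active = inhibition above that plate's mean sample inhibition plus 3 SD, cut at about 26% in these data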;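 also: 0% = ATP-challenged DMSO wells and 100% = DMSO wells without ATP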
#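 Assay system: parental CHO cells; Read-out basis: percent inhibition of ATP-evoked calcium rise, normalized to controls; Benchmarks: ATP and no-ATP DMSO wells; Compound dosing: single nominal dose of 5.6 µM per compound; Signal: Fluo-8 calcium dye fluorescence; Also added: ATP as calcium-mobilizing challenge; Repeats: singlicate.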
# CHO-K1 Ca antag – M1 antagonist counterscreen hit in parental CHO-K1 cells; ATP-induced calcium, Fluo-8 fluorescence; inhibition, % at 3 µM; actives 0.6% (n = 360,000);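 active = inhibition above a per-plate cutoff, the plate's mean sample inhibition plus 3 SD, cut at about 24% in these data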;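 also: 0% = DMSO plus EC80 ATP and 100% = DMSO alone without ATP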
# * = called active by the depositor; . = not tested or not shown.
SMILES,M1 ag parental,M1 PAM parental,OX1R antag-1,OX1R antag-2,CHO parental Ca,CHO-K1 Ca antag
CCn1c(O)c(/C=N/N=C/c2ccc(OC)cc2)c2cc(C3=NNC(=O)CC3)ccc21,0.8,16.9,-20.6,5.3,17.1,-19.6
COCCCNC1=C(Cl)C(=O)c2ccccc2C1=O,0.0,11.0,-1.2,56.2*,-6.6,-8.0
Cn1ccc2c(N3CCCCCCC3)cc3c(c21)C1CCC3O1 (stereo not drawn),9.2,11.1,.,.,.,9.3
CCc1cc2c(SCC(=O)N(C)C3CCS(=O)(=O)C3)ncnc2s1 (stereo not drawn),2.1,28.8,-15.5,9.9,-6.7,-27.6
CCC(=O)Nc1ccc2c(c1)ncn2-c1ccc(C)cc1,0.3,13.2,-0.5,23.4,-10.0,-10.6
CCc1nnc(SCC(=O)NC2CCCCC2)nc1CC,1.2,28.4,-18.1,16.0,-18.4,-19.6
CCCN(C(=O)COC(=O)CSc1ccc(C(N)=O)cc1[N+](=O)[O-])C1CCS(=O)(=O)C1 (stereo not drawn),0.8,7.5,.,.,.,-7.6
CC(=O)c1cccc(N/C=C\c2nnnn2-c2ccc(F)cc2)c1,15.2*,16.9,2.9,9.3,-1.6,5.7
O=C(NC(=S)NCCC1=CCCCC1)c1ccccc1Br,2.6,18.8,-10.0,65.1*,-11.7,-7.3
CCc1nc2ccc(C(=O)NCc3ccc(OC)cc3)cn2c1N(CC)CCOC,0.3,2.5,.,.,.,11.1
Cc1oc(-c2ccccc2Cl)nc1CN1CCCN(C(=O)c2ccco2)CC1,0.5,-6.1,-28.0,8.7,-25.8,7.2
COc1ccc2c(c1)c1nnc(SCC(=O)NC3CC3)nc1n2C,0.0,-2.6,-10.6,84.9*,-10.2,-18.5
CN(C)c1ccc(N=Nc2ccc3ncccc3c2)cc1,2.1,11.6,.,.,.,-10.5
COc1ccc(C(=O)NC(=S)NNC(=O)c2ccccc2O)cc1,2.1,10.2,-11.4,13.0,-9.8,-12.9
NC(=O)c1ccsc1NC(=O)COC(=O)CSc1ccc(Cl)cc1,9.5,-15.4,45.3*,8.3,42.1*,23.8*
Cc1nc(C(=O)Nc2ccc(F)cc2)nn1-c1ccc([N+](=O)[O-])cc1,4.8,20.4,-11.9,54.7*,-8.1,1.6
CCc1nc2c(OCC3CCCCC3)cccn2c1N(C)C(=O)c1ccc(C)cc1,-0.7,1.2,.,.,.,-19.0
Cc1ccc(N=Cc2sc(O)c3ccccc23)c(C)c1,0.0,6.3,-24.9,12.6,-20.7,-16.7
Cc1nc2ccc(NC(=O)c3ccc(Cl)c(S(=O)(=O)N(C)c4ccccc4)c3)cc2s1,1.9,-8.7,27.5,49.9,41.5*,12.5
C=CCN(C(=O)CCC(=O)Nc1cc(C)on1)C(C(=O)NC1CCCC1)c1cccnc1 (stereo not drawn),-0.4,-6.8,-4.8,6.3,-4.2,23.8*
C=C1C(=O)[C@]23C[C@H]1CC[C@H]2[C@]1(C)[C@@H](O)CC[C@@](C)(C(=O)O)[C@H]1C[C@@H]3O,0.4,-7.1,.,.,.,28.7*
COc1ccc2c(c1)c1nnc(SCC(=O)Nc3ccccc3F)nc1n2C,0.5,13.8,-11.0,11.1,-14.7,-7.8
O=C(OC1CCOC1=O)c1cc(-c2ccc(Br)cc2)nc2ccccc12 (stereo not drawn),0.5,10.3,-8.2,13.5,-20.1,-15.6
O=c1cc(-c2ccc(O)cc2)oc2c1ccc1ccccc12,0.3,4.3,-5.1,44.3*,-3.4,-21.0
N#Cc1ccccc1S(=O)(=O)N1CCN(C(=O)[C@@H]2CCCN2C(=O)c2cccs2)CC1,0.1,-10.2,-21.4,0.1,-14.7,8.0
SMILES,M1 ag parental,M1 PAM parental,OX1R antag-1,OX1R antag-2,CHO parental Ca,CHO-K1 Ca antag
CC(=O)Nc1nnc(-c2ccc3c(c2)CCCC3)o1,-0.3,-7.6,-21.0,6.5,-4.5,11.4
COc1ccc(/C=N/Nc2nnc(C)n2N)cc1OC(C)=O,-0.1,14.3,-9.9,55.7*,0.8,-14.1
COc1ccc(-c2nc3ccc(C)cn3c2NCc2ccccc2)cc1SC1CCCCC1,2.5,2.0,76.6*,18.2,93.6*,4.5
COc1ccc(C(=O)NNC(=S)NC(=O)c2cc(-c3ccccc3)nc3ccccc23)cc1,30.2*,5.8,-2.5,26.0,-10.3,-19.8
COc1ccc(N2CCN(C(=O)CSc3nnc4n3C(C)(C)Cc3ccccc3-4)CC2)cc1,1.1,15.9,-29.3,11.5,-14.5,-2.6
O=c1[nH]c2cc3c(cc2cc1CN(Cc1ccc2c(c1)OCO2)Cc1nnnn1CC1CCCO1)OCO3 (stereo not drawn),0.4,-8.1,-7.1,49.2*,-0.2,2.4
CCC(=O)N1CCN(c2nc3ccccc3s2)CC1,2.8,3.6,-18.9,4.2,-7.1,-8.9
CC1CCN(C(=O)COC(=O)c2cc3ccccc3oc2=O)CC1,0.0,13.5,-4.5,42.3*,-11.1,-20.4
O=C(CCn1c(=S)oc2ccccc21)Nc1cc([N+](=O)[O-])ccc1F,1.2,-1.0,-6.3,16.1,-8.3,-11.7
CCn1c(O)c(C=Nc2ccccc2)sc1=S,.,.,-20.6,59.4*,-14.2,.
O=C(Nc1ncc(Cc2ccccc2)s1)C1CCCO1 (stereo not drawn),-0.2,3.9,-30.7,14.6,-15.0,-3.6
COc1ccc(C(=O)C2CCCN(Cc3cnc(N4CCOCC4)s3)C2)cc1F (stereo not drawn),28.9*,15.1,-17.2,9.5,-12.5,-5.3
CCOC(=O)c1cc2c(=O)n3ccccc3nc2n(CCOC)c1=NC(=O)C(C)(C)C,0.0,0.7,-26.7,43.0,2.9,-12.7
CC1(C)CC(=O)c2c(oc3ccc(NS(=O)(=O)c4ccc(C(=O)O)cc4)cc23)C1,-0.3,-17.7,1.3,1.1,-12.5,24.5*
O=C(Nc1ccc2c(c1)OCO2)C1CC(=O)N(c2ccc(F)cc2)C1 (stereo not drawn),1.0,-0.7,-17.4,4.5,8.1,4.4
Cc1ccc(-n2nc3c(=O)n(C(C)C(=O)NCCC4=CCCCC4)nc(C)c3c2C)cc1 (stereo not drawn),8.4,3.7,-4.4,11.1,15.7,4.9
COc1ccc(CN2CCCCCC2)cc1,-0.3,-21.9,-15.2,9.9,-8.1,25.3*
Cc1cccc(COC[C@H](Cc2ccccc2)N2CCN(C(=O)c3ccc(Cl)c(Cl)c3)CCC2=O)c1,1.1,5.0,.,.,.,3.2
COc1ccc(COC(=O)CCNC(=O)c2ccc(Cl)cc2)cc1,0.0,-13.4,-10.8,52.8*,-8.8,-5.3
COC(=O)C(Cc1c[nH]c2ccccc12)NC(=O)c1cccs1 (stereo not drawn),2.9,17.0,-15.8,6.8,-3.6,-1.4
COc1ccc(OCc2cc(C(=O)NCc3nc(C)cs3)no2)c(Cl)c1,1.7,-1.0,-8.8,14.9,-8.0,7.5
O=[N+]([O-])c1cc(C(F)(F)F)ccc1NCCc1ccccn1,4.0,19.9,-2.0,20.2,11.3,-13.5
